How the values were obtained:
[1] = target: T1, cAMP and cAMP-inhibited cGMP 3',5'-cyclic phosphodiesterase 10A (Homo sapiens, UniProt Q9Y233); assay: Inhibition of recombinant human N-terminal GST-tagged PDE10A1 (2 to 789 residues) expressed in baculovirus infected Sf9 cells at 5 uM using fluorescein-labeled cAMP as substrate preincubated for 15 mins followed by substrate addition measured after 30 mins by IMAP fluorescence polarization assay relative to control
In short: (§1)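 Recombinant PDE4A1A, PDE2A1 or PDE10A1 was incubated with compound (1% DMSO, duplicate) for 15 min at RT. Fluorescein-cAMP was then added for 30 min at RT, and the reaction was stopped with IMAP binding reagent (1 h, dark). FP was read at Ex485/Em535. Inhibition was set against no-enzyme and DMSO controls. IC50 came from a four-parameter logistic fit; values are the mean of at least two measurements.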

[2] = target: T1, cAMP and cAMP-inhibited cGMP 3',5'-cyclic phosphodiesterase 10A; assay: Inhibition of recombinant human N-terminal GST-tagged PDE10A1 (2 to 789 residues) expressed in baculovirus infected Sf9 cells using fluorescein-labeled cAMP as substrate preincubated for 15 mins followed by substrate addition measured after 30 mins by IMAP fluorescence polarization assay; in short: as §1

T1 sequence (Q9Y233 whole entry, the tested form may be a part): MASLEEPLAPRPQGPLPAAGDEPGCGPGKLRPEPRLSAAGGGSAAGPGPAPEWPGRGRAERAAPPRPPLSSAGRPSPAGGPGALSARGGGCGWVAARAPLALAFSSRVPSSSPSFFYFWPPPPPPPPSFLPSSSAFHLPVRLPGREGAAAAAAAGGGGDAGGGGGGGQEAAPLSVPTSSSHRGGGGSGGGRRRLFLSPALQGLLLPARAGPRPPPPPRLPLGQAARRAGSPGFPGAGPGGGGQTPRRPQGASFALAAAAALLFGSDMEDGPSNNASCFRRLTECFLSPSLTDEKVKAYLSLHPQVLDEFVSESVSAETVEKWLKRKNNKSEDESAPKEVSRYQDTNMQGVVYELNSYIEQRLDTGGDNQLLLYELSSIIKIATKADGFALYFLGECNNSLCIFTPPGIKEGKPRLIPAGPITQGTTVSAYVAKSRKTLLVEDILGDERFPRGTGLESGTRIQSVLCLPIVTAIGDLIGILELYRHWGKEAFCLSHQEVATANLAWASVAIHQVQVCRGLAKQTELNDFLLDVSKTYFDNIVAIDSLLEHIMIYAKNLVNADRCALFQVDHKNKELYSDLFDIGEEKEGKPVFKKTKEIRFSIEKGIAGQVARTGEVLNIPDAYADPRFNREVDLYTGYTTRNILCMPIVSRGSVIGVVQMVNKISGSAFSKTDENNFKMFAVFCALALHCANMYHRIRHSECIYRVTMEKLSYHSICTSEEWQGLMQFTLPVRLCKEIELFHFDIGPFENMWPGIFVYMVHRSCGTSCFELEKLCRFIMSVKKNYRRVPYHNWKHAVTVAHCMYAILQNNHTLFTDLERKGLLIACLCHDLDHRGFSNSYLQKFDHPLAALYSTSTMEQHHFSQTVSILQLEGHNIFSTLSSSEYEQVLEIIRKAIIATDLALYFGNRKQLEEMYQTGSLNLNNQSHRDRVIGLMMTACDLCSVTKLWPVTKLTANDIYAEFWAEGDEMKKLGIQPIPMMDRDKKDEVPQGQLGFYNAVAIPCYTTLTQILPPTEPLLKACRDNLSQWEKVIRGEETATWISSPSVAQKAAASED

## c1ccc(CCn2cnc3c(N4CCOCC4)ncnc32)cc1
[1]
  inhibition: 13%

## COc1ccc(-c2ccc(Cn3c(C)nc4c(N5CCOCC5)ncnc43)cc2)cc1
[1]
  inhibition: 94%
[2]
  IC50: 62 nM

## Cc1nc2c(N3CCOCC3)nccn2c1NCc1ccc(-c2cnn(C)c2)cc1
[1]
  inhibition: 88%

## Cc1nc2c(N3CCOCC3)nccn2c1NC(=O)Cc1ccccc1
[1]
  inhibition: 51%

## c1ccc(-c2ccc(Cn3cnc4c(N5CCOCC5)ncnc43)cc2)cc1
[1]
  inhibition: 94%
[2]
  IC50: 103 nM

## COc1ccc(-c2ccccc2CNc2c(C)nc3c(N4CCOCC4)nccn23)cc1
[1]
  inhibition: 60%

## Cc1nc2c(N3CCOCC3)nccn2c1NCCc1ccc2ccccc2c1
[1]
  inhibition: 78%

## Cc1nc2c(N3CCOCC3)nccn2c1NCc1ccccc1-c1ccc(C(C)(C)C)cc1
[1]
  inhibition: 39%

## Cc1nc2c(N3CCOCC3)ncnc2n1Cc1ccc(-c2cccc(Cl)c2)cc1
[1]
  inhibition: 93%
[2]
  IC50: 258 nM

## Clc1cccc(Cl)c1Cn1cnc2c(N3CCOCC3)ncnc21
[1]
  inhibition: 70%

## COc1cccc(CCn2cnc3c(N4CCOCC4)ncnc32)c1
[1]
  inhibition: 20%

## Cc1nc2c(N3CCOCC3)ncnc2n1Cc1ccccc1Br
[1]
  inhibition: 87%

## COc1ccc(CCNc2c(C)nc3c(N4CCOCC4)nccn23)cc1OC
[1]
  inhibition: 83%

## Cc1nc2c(N3CCOCC3)nccn2c1NC(=O)Cc1ccc2ccccc2c1
[1]
  inhibition: 24%

## Cc1nc2c(N3CCOCC3)nccn2c1NCc1ccc(Br)cc1
[1]
  inhibition: 77%

## Cc1nc2c(N3CCOCC3)nccn2c1NCc1ccccc1-c1cccnc1
[1]
  inhibition: 76%

## Cc1nc2c(N3CCOCC3)nccn2c1NC(=O)Cc1c(Cl)cccc1Cl
[1]
  inhibition: 47%

## Cc1nc2c(N3CCOCC3)nccn2c1NCc1ccc(-c2cccnc2)cc1
[1]
  inhibition: 90%
[2]
  IC50: 529 nM

## Cc1nc2c(N3CCOCC3)ncnc2n1Cc1ccc(-c2cnc3[nH]ncc3c2)cc1
[1]
  inhibition: 98%
[2]
  IC50: 60 nM

## Cc1nc2c(N3CCOCC3)nccn2c1NCc1ccc(-c2ccc3ccccc3c2)cc1
[1]
  inhibition: 54%

## Brc1ccc(Cn2cnc3c(N4CCOCC4)ncnc32)cc1
[1]
  inhibition: 90%
[2]
  IC50: 530 nM

## Cc1nc2c(N3CCOCC3)nccn2c1NC(=O)Cc1ccc2c(c1)OCO2
[1]
  inhibition: 44%

## Cc1nc2c(N3CCOCC3)ncnc2n1Cc1ccc(-c2ccc(Cl)cc2)cc1
[1]
  inhibition: 91%
[2]
  IC50: 168 nM

## Cc1nc2c(N3CCOCC3)ncnc2n1Cc1ccc(-c2ccncc2)cc1
[1]
  inhibition: 96%
[2]
  IC50: 116 nM

## Cc1nc2c(N3CCOCC3)nccn2c1NCc1ccccc1-c1ccc2ccccc2c1
[1]
  inhibition: 63%

## Cc1nc2c(N3CCOCC3)nccn2c1NCc1ccccc1-c1ccccc1
[1]
  inhibition: 75%

## Cc1nc2c(N3CCOCC3)ncnc2n1Cc1ccc(C(=O)Nc2ccccc2)cc1
[1]
  inhibition: 96%
[2]
  IC50: 130 nM

## Cc1nc2c(N3CCOCC3)nccn2c1NCc1ccccc1-c1ccccc1Cl
[1]
  inhibition: 87%

## c1ccc2cc(Cn3cnc4c(N5CCOCC5)ncnc43)ccc2c1
[1]
  inhibition: 100%
[2]
  IC50: 107 nM

## COc1ccc(CC(=O)Nc2c(C)nc3c(N4CCOCC4)nccn23)cc1OC
[1]
  inhibition: 50%

## Cc1nc2c(N3CCOCC3)nccn2c1NCc1ccc(-c2cncnc2)cc1
[1]
  inhibition: 79%

## Cc1noc(C)c1-c1ccc(CNc2c(C)nc3c(N4CCOCC4)nccn23)cc1
[1]
  inhibition: 90%
[2]
  IC50: 518 nM

## Cc1nc2c(N3CCOCC3)nccn2c1NCc1ccccc1Br
[1]
  inhibition: 73%

## Cc1nc2c(N3CCOCC3)nccn2c1NCc1ccccc1-c1cncnc1
[1]
  inhibition: 61%

## Cc1nc2c(N3CCOCC3)nccn2c1NCc1ccc(-c2ccc(C(C)(C)C)cc2)cc1
[1]
  inhibition: 38%

## Cc1ccc(-c2ccc(CNc3c(C)nc4c(N5CCOCC5)nccn34)cc2)cc1
[1]
  inhibition: 74%

## Cc1nc2c(N3CCOCC3)nccn2c1NCCc1ccccc1
[1]
  inhibition: 74%

## Cc1nc2c(N3CCOCC3)ncnc2n1Cc1ccc(-c2ccccc2)cc1
[1]
  inhibition: 99%
[2]
  IC50: 113 to 118 nM

## Cc1nc2c(N3CCOCC3)ncnc2n1Cc1ccc(Br)cc1
[1]
  inhibition: 93%
[2]
  IC50: 327 nM

## COc1ccc(-c2ccc(CNc3c(C)nc4c(N5CCOCC5)nccn34)cc2)cc1
[1]
  inhibition: 87%

## COc1ccc(CCNc2c(C)nc3c(N4CCOCC4)nccn23)cc1Br
[1]
  inhibition: 81%

## Cc1nc2c(N3CCOCC3)nccn2c1NCc1ccc(-c2ccccc2Cl)cc1
[1]
  inhibition: 77%

## COc1ccc(CCNc2c(C)nc3c(N4CCOCC4)nccn23)cc1-c1ccccc1
[1]
  inhibition: 80%

## Cc1nc2c(N3CCOCC3)nccn2c1NCc1ccc(-c2ccncc2)cc1
[1]
  inhibition: 91%
[2]
  IC50: 391 nM

## Cc1nc2c(N3CCOCC3)nccn2c1NCc1ccc(-c2ccccc2)cc1
[1]
  inhibition: 55%

## CCc1nc2c(N3CCOCC3)ncnc2n1Cc1ccc(-c2ccccc2)cc1
[1]
  inhibition: 97%
[2]
  IC50: 168 nM

## Cc1ccc(-c2ccccc2CNc2c(C)nc3c(N4CCOCC4)nccn23)cc1
[1]
  inhibition: 57%

## COc1ccc(CCNc2c(C)nc3c(N4CCOCC4)nccn23)c(-c2ccccc2)c1
[1]
  inhibition: 93%
[2]
  IC50: 336 nM

## Cc1noc(C)c1-c1ccc(Cn2c(C)nc3c(N4CCOCC4)ncnc32)cc1
[1]
  inhibition: 96%
[2]
  IC50: 119 nM

## Cc1nc2c(N3CCOCC3)nccn2c1NCCc1c(Cl)cccc1Cl
[1]
  inhibition: 98%
[2]
  IC50: 447 nM

## COc1ccc(-c2ccccc2CNc2c(C)nc3c(N4CCOCC4)nccn23)cc1OC
[1]
  inhibition: 51%

## COc1cc(Cn2cnc3c(N4CCOCC4)ncnc32)cc(OC)c1
[1]
  inhibition: 85%

## COc1ccc(CCNc2c(C)nc3c(N4CCOCC4)nccn23)c(Br)c1
[1]
  inhibition: 92%
[2]
  IC50: 243 nM

## O=C(Cn1cnc2c(N3CCOCC3)ncnc21)c1ccccc1
[1]
  inhibition: 11%

## Cc1noc(C)c1-c1ccccc1CNc1c(C)nc2c(N3CCOCC3)nccn12
[1]
  inhibition: 68%

## Cc1nc2c(N3CCOCC3)nccn2c1NCc1ccccc1-c1cnn(C)c1
[1]
  inhibition: 64%

## Cc1nc2c(N3CCOCC3)nccn2c1NCCc1ccc2c(c1)OCO2
[1]
  inhibition: 82%

## Cc1nc2c(N3CCOCC3)nccn2c1NCc1ccccc1-c1ccncc1
[1]
  inhibition: 70%

## Cc1nc2c(N3CCOCC3)ncnc2n1Cc1ccc(-c2cccnc2)cc1
[1]
  inhibition: 97%
[2]
  IC50: 61 nM

## CCOC(=O)c1ccc(Cn2c(C)nc3c(N4CCOCC4)ncnc32)cc1
[1]
  inhibition: 90%

## c1ccc(Cn2cnc3c(N4CCOCC4)ncnc32)cc1
[1]
  inhibition: 66%

— ChEMBL document CHEMBL4020742, “Design and optimization of purine derivatives as in vivo active PDE10A inhibitors” (Bioorg Med Chem, 2017)
